From ChEMBL document CHEMBL1138187, “2-(2-Thienyl)-5,6-dihydroxy-4-carboxypyrimidines as inhibitors of the hepatitis C virus NS5B polymerase: discovery, SAR, modeling, and mutagenesis” (J Med Chem, 2006)
The source made the active and inactive calls. The calls are words filed in the database; no cut-off is given here.

Key:
[1] = test system: O=c1ccn([C@@H]2O[C@H](COP(=O)(O)OP(=O)(O)OP(=O)(O)O)[C@@H](O)[C@H]2O)c(=O)[nH]1; experiment: Activity against HCV 1b BK NS5B deltaC55-R158K mutant RNA polymerase; conditions: Hepatitis C virus subtype 1b
Outline: (§1)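 HCV 1b-BK NS5B∆C55 (residues 1-536) carrying R158M or R158K, expressed in E. coli BL21(DE3) and purified. Polymerase run on a homopolymeric template RNA with UTP as substrate; IC50 and UTP Km measured in duplicate.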

[2] = test system: O=c1ccn([C@@H]2O[C@H](COP(=O)(O)OP(=O)(O)OP(=O)(O)O)[C@@H](O)[C@H]2O)c(=O)[nH]1; experiment: Activity against HCV 1b BK NS5B deltaC55-R158M mutant RNA polymerase; conditions: Hepatitis C virus subtype 1b; outline: as §1
Huh-7 = experiment: Cytotoxicity against Huh7 cells upto 100 uM; format: functional, cell-based; conditions: Homo sapiens
[3] = molecular target: RNA-directed RNA polymerase (Hepacivirus hominis) (UniProt O39930); experiment: Inhibitory activity against HCV 1b BK NS5B deltaC55 RNA polymerase at 50 uM; conditions: Hepatitis C virus subtype 1b
[4] = molecular target: RNA-directed RNA polymerase (Hepacivirus hominis) (UniProt O39930); experiment: Inhibition of replication of HCV 1b BK RNA in Huh7 cells at 100 uM in presence of 10% fetal calf serum; format: functional, cell-based; conditions: Huh-7
Outline: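 Subgenomic HCV RNA replicon in Huh-7 cells, modified Bartenschlager procedure with 10% fetal calf serum; compounds first tested at a fixed 100 µM, with EC50 determined only where inhibition exceeded 50%; values averaged over at least three independent determinations.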

[5] = molecular target: RNA-directed RNA polymerase (Hepacivirus hominis) (UniProt O39930); experiment: Inhibitory activity against HCV 1b BK NS5B deltaC55 RNA polymerase at 200 uM; conditions: Hepatitis C virus subtype 1b
[6] = test system: O=c1ccn([C@@H]2O[C@H](COP(=O)(O)OP(=O)(O)OP(=O)(O)O)[C@@H](O)[C@H]2O)c(=O)[nH]1; experiment: Activity against HCV 1b BK NS5B deltaC55 RNA polymerase; conditions: Hepatitis C virus subtype 1b
Outline: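 HCV genotype 1b BK-strain NS5B ΔC55 (residues 1-536) expressed in E. coli BL21(DE3) and purified; activity measured with a homopolymeric RNA template, assay run at pH 7.4 with Mg; IC50 is the mean of at least three independent determinations.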

Molecule | inhibition [3] [%] | inhibition [4] | further results
RNA-directed RNA polymerase (Hepacivirus hominis) (from UniProt O39930) UNDEFINED MUTATION | – | – | Km [1]: 20 µM; Km [2]: 15 µM
O=C(NCc1ccccc1Cl)Nc1ccsc1-c1nc(O)c(O)c(C(=O)O)n1 | – | – | Activity (Huh-7): inactive
O=C(O)c1nc(Cc2ccccc2)nc(O)c1O | 24 | – | –
O=C(Nc1ccsc1-c1nc(O)c(O)c(C(=O)O)n1)OCCc1ccccc1 | – | < 20% | –
CSc1nc(O)c(O)c(C(=O)O)n1 | 55 | inactive | –
O=C(O)c1nc(-c2nccs2)nc(O)c1O | – | < 20% | –
O=C(O)c1nc(C2CCCCC2)nc(O)c1O | – | inactive | inhibition [5]: 31%
O=C(O)c1nc(-c2cccs2)nc(O)c1O | – | inactive | –
RNA-directed RNA polymerase (Hepacivirus hominis), O39930 | – | – | Km [6]: 6 µM
CCCCc1nc(O)c(O)c(C(=O)O)n1 | 0 | – | –
O=C(O)c1nc(-c2ncc[nH]2)nc(O)c1O | 50 | – | –
CS(=O)(=O)c1nc(O)c(O)c(C(=O)O)n1 | – | inactive | –
O=C(O)c1nc(-c2nccn2Cc2ccccc2)nc(O)c1O | 30 | – | –
